Results reported in ChEMBL document CHEMBL1158072, “Antioxidative phenolics from the fresh leaves of Ternstroemia japonica” (J Nat Prod, 2006).

What was measured:
[1] = Antioxidant activity assessed as peroxynitrite scavenging activity by fluorescence spectroscopy; assay type: functional
Method in brief: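 Authentic peroxynitrite oxidation of dihydrorhodamine 123 (final 5 µM) in N2-purged buffer of 90 mM NaCl, 50 mM Na3PO4, 5 mM KCl and 100 µM DTPA, pH 7.4. Fluorescence read 5 min after treatment with and without ONOO- at ex 480/em 530 nm. Signal taken as final minus background. DL-penicillamine positive control. IC50 reported as mean ± standard error, n = 3.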

Kidney = assay: Antioxidant activity assessed as inhibition of total reactive oxygen species generation in Wistar rat kidney by 2',7'-dichlorofluorescein based fluorescence spectroscopy; assay type: functional, tissue-based
Method in brief: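 Rat kidney homogenate (postmicrosomal fraction) from freshly killed male Wistar rats, 150-200 g, mixed with samples in 10% EtOH (final 0.4%). DCHF-DA (12.5 mM, in EtOH, final 0.2%) added in 50 mM phosphate buffer pH 7.4 and incubated 37 °C for 30 min. DCF fluorescence read at ex 460/em 530 nm. Trolox positive control. IC50 reported as mean ± standard error, triplicate.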

[2] = Antioxidant activity assessed as inhibition of hydroxyl radical generation by fluorescence spectroscopy; assay type: functional
Method in brief: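 Test samples in 10% EtOH (final 0.4%) added to 1 mM H2O2 plus 0.2 mM FeSO4 and incubated 37 °C for 5 min. Esterase-treated 2 µM DCHF-DA (in EtOH) then added and fluorescence followed for 30 min at ex 460/em 530 nm. Trolox positive control. IC50 reported as mean ± standard error of triplicate experiments.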

SMILES	IC50 [1]	IC50 (Kidney)	IC50 [2]
O=C(Cc1ccc(O)c(O)c1)O[C@H]1[C@H](OCCc2ccc(O)cc2)O[C@H](CO)[C@@H](O)[C@@H]1O [TERNSTROSIDE E]	2.56 µM	55 µM	4.72 µM
O=c1c(O[C@@H]2O[C@H](CO)[C@@H](O)[C@H](O)[C@H]2O[C@@H]2OC[C@@H](O)[C@H](O)[C@H]2O)c(-c2ccc(O[C@@H]3O[C@H](CO)[C@@H](O)[C@H](O)[C@H]3O)cc2)oc2cc(O)cc(O)c12	13.5 µM	82.2 µM	5.28 µM
Cc1c(C)c2c(c(C)c1O)CCC(C)(C(=O)O)O2 (configuration not stated) [TROLOX]		29.5 µM	2.83 µM
O=C(Cc1ccc(O)c(O)c1)O[C@@H]1[C@@H](O)[C@H](OCCc2ccc(O)c(O)c2)O[C@H](CO)[C@H]1O [TERNSTROSIDE C]	1.14 µM	33.3 µM	3.26 µM
O=C(Cc1ccc(O)cc1)O[C@H]1[C@H](OCCc2ccc(O)c(O)c2)O[C@H](CO)[C@@H](O)[C@@H]1O [TERNSTROSIDE B]	2.36 µM	62.5 µM	4.66 µM
O=C(Cc1ccc(O)c(O)c1)OC[C@H]1O[C@@H](OCCc2ccc(O)c(O)c2)[C@H](O)[C@@H](O)[C@@H]1O [TERNSTROSIDE D]	3.85 µM	66.9 µM	6.5 µM
O=C(Cc1ccc(O)c(O)c1)O[C@H]1[C@H](OCCc2ccc(O)c(O)c2)O[C@H](CO)[C@@H](O)[C@@H]1O [TERNSTROSIDE A]	1.69 µM	39.3 µM	3.41 µM
O=C(Cc1ccc(O)c(O)c1)O[C@H]1[C@H](OCCc2cc(O)c(O)cc2O)O[C@H](CO)[C@@H](O)[C@@H]1O	1.54 µM	45.4 µM	4.21 µM
CC(C)(S)C(N)C(=O)O (racemic) [DL-PENICILLAMINE]	1.05 µM		
O=c1c(O)c(-c2ccc(O)c(O)c2)oc2cc(O)cc(O)c12 [QUERCETIN]	1.38 µM	29.1 µM	2.39 µM
